Measurements published in ChEMBL document CHEMBL1150073, “Cytotoxic cyclolignans from Koelreuteria henryi” (J Nat Prod, 1994).
In brackets after ≈: the same amount, converted by molar mass.

Legend:
SK-OV-3 = test: Cytotoxicity against human SKOV3 cells by MTT assay; format: functional; details: for EC50: Homo sapiens, SK-OV-3, read-out: ED50 (the source's name)
How it was run: (§1)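 Human solid tumour lines tested at the Purdue Cancer Center cell culture laboratory using a standard MTT viability method, with adriamycin run as the control substance.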

A498 = test: Cytotoxicity against human A498 cells by MTT assay; format: functional; details: for EC50: Homo sapiens, A498, read-out: ED50 (the source's name); how it was run: as §1
A-431 = test: Cytotoxicity against human A431 cells by MTT assay; format: functional; details: for EC50: Homo sapiens, A-431, read-out: ED50 (the source's name); how it was run: as §1
A549 = test: Cytotoxicity against human A549 cells by MTT assay; format: functional; details: for EC50: Homo sapiens, A549, read-out: ED50 (the source's name); how it was run: as §1
HT-29 = test: Cytotoxicity against human HT-29 cells by MTT assay; format: functional; details: for EC50: Homo sapiens, HT-29, read-out: ED50 (the source's name); how it was run: as §1
MCF7 = test: Cytotoxicity against human MCF7 cells by MTT assay; format: functional; details: for EC50: Homo sapiens, MCF7, read-out: ED50 (the source's name); how it was run: as §1
PC-3 = test: Cytotoxicity against human PC3 cells by MTT assay; format: functional; details: for EC50: Homo sapiens, PC-3, read-out: ED50 (the source's name); how it was run: as §1
SK-MEL-5 = test: Cytotoxicity against human SK-MEL-5 cells by MTT assay; format: functional; details: for EC50: Homo sapiens, SK-MEL-5, read-out: ED50 (the source's name); how it was run: as §1
[1] = Inhibition of bovine brain tubulin polymerization by turbidity assay; design: species or system Bos taurus
How it was run: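 Microtubule protein isolated from bovine brain, 1 mg/ml, with 1 mM GTP and graded inhibitor concentrations. Turbidity increase read at 340 nm over 30 min at 37°. Positive control contained MTP plus GTP; negative control contained MTP only.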

[2] = Inhibition of bovine brain tubulin polymerization by sedimentation assay; design: species or system Bos taurus
How it was run: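 Microtubule protein from bovine brain (1 mg/ml) with 1 mM GTP and varying inhibitor levels, incubated 30 min at 37°. Microtubules pelleted at 100,000 g for 5 min. Supernatant protein measured by BCA. Sedimented protein calculated relative to the positive control (MTP+GTP) and negative control (MTP alone).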

Molecule `COc1cc(-c2c3c(cc4cc5c(cc24)OCO5)COC3=O)cc2c1OCO2` has an EC50 (SK-OV-3) of 0.0067 µg/mL (≈ 0.0177 µM), an EC50 (A498) of 0.078 µg/mL (≈ 0.206 µM) and an EC50 (A-431) of 0.18 µg/mL (≈ 0.476 µM). It also gave an EC50 (A549) of 0.049 µg/mL (≈ 0.13 µM), an EC50 (HT-29) of 0.29 µg/mL (≈ 0.767 µM) and an EC50 (MCF7) of 9.7 µg/mL (≈ 25.6 µM). For the same molecule, the EC50 (PC-3) was 0.15 µg/mL (≈ 0.396 µM), the EC50 (SK-MEL-5) was 0.0035 µg/mL (≈ 0.00925 µM) and the IC50 [1] was 5000 nM. The IC50 [2] was 20000 nM.
`COc1cc([C@@H]2c3cc4c(cc3C[C@H]3COC(=O)[C@H]32)OCO4)cc2c1OCO2` gave an EC50 (SK-OV-3) of 0.832 µg/mL (≈ 2.18 µM), an EC50 (A498) of 0.76 µg/mL (≈ 1.99 µM) and an EC50 (A-431) of 0.96 µg/mL (≈ 2.51 µM). For the same molecule, the EC50 (A549) was 0.46 µg/mL (≈ 1.2 µM), the EC50 (HT-29) was 0.1 µg/mL (≈ 0.262 µM) and the EC50 (MCF7) was 4.1 µg/mL (≈ 10.7 µM). It also gave an EC50 (PC-3) of 3.1 µg/mL (≈ 8.11 µM), an EC50 (SK-MEL-5) of 0.77 µg/mL (≈ 2.01 µM) and an IC50 [1] of 40000 nM. The IC50 [2] was 45000 nM.
For `COc1cc([C@@H]2c3cc4c(cc3C[C@H]3COC(=O)[C@@H]32)OCO4)cc2c1OCO2` [AUSTROBAILIGNAN 1], the ED50 (SK-OV-3) was 2.7 ×10⁻⁶ ug/ml, the ED50 (A498) was 3.2 ×10⁻⁶ ug/ml and the ED50 (A-431) was 3.6 ×10⁻⁶ ug/ml. It also gave an ED50 (A549) of 3.9 ×10⁻⁶ ug/ml, an ED50 (HT-29) of 3.7 ×10⁻⁶ ug/ml and an ED50 (MCF7) of 5.2 ×10⁻⁵ ug/ml. For the same molecule, the ED50 (PC-3) was 3.3 ×10⁻⁶ ug/ml, the ED50 (SK-MEL-5) was 3 ×10⁻⁷ ug/ml and the IC50 [1] was 800 nM. The IC50 [2] was 1000 nM.
For `COc1cccc2c1C(=O)c1c(O)c3c(c(O)c1C2=O)C[C@@](O)(C(=O)CO)C[C@@H]3O[C@H]1C[C@H](N)[C@H](O)[C@H](C)O1` [DOXORUBICIN], the EC50 (SK-OV-3) was 0.0025 µg/mL (≈ 0.0046 µM), the EC50 (A498) was 0.0032 µg/mL (≈ 0.00589 µM) and the EC50 (A-431) was 0.012 µg/mL (≈ 0.0221 µM). It also gave an ED50 (A549) of 3.1 ×10⁻⁴ ug/ml, an ED50 (HT-29) of 5.6 ×10⁻⁴ ug/ml and an EC50 (MCF7) of 0.02 µg/mL (≈ 0.0368 µM). It also gave an EC50 (PC-3) of 0.01 µg/mL (≈ 0.0184 µM) and an ED50 (SK-MEL-5) of 2.8 ×10⁻⁴ ug/ml.
Work on `COc1cc([C@@H]2c3cc4c(cc3[C@H](O)[C@H]3COC(=O)[C@H]23)OCO4)cc(OC)c1OC` [PODOFILOX] yielded an ED50 (SK-OV-3) of 4.2 ×10⁻⁵ ug/ml, an ED50 (A498) of 3.4 ×10⁻⁷ ug/ml and an ED50 (A-431) of 1.1 ×10⁻⁶ ug/ml. It also gave an ED50 (A549) of 7.7 ×10⁻⁸ ug/ml, an ED50 (HT-29) of 4.7 ×10⁻⁸ ug/ml and an ED50 (MCF7) of 1.1 ×10⁻⁶ ug/ml. The ED50 (PC-3) was 1.2 ×10⁻⁷ ug/ml, the ED50 (SK-MEL-5) was 4.1 ×10⁻⁸ ug/ml and the IC50 [1] was 600 nM. It also gave an IC50 [2] of 1000 nM.
